Among the data in ChEMBL document CHEMBL5325455, “Daphnanes diterpenes from the latex of Hura crepitans L. and their PKCζ-dependent anti-proliferative activity on colorectal cancer cells” (Bioorg Med Chem, 2023) are inhibition, Activity and IC50 values, retold here.

Active and inactive are the calls of the source. The calls are words filed in the database; no cut-off is given here.

Assay [1] has as its system Caco-2. Description: Cytostatic activity against human Caco-2 cells assessed as inhibition of cell growth at 0.5 ug/ml incubated for 48 hrs by MTS assay relative to control. The class given is functional. A digest of the protocol:
(§1)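 Caco-2 cells were seeded at 40 000/well 48 h before dosing. Compound was diluted from a 10 mg/mL DMSO stock into medium (0.125, 0.5 or 1 µg/mL final; DMSO ≤0.01%) and added in triplicate for 48 h. Viability was read by MTS absorbance at 490 nm and expressed relative to the DMSO control.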

Assay [2] has as its target T1, Protein kinase C zeta type (Homo sapiens) (UniProt Q05513).
T1 sequence (whole entry): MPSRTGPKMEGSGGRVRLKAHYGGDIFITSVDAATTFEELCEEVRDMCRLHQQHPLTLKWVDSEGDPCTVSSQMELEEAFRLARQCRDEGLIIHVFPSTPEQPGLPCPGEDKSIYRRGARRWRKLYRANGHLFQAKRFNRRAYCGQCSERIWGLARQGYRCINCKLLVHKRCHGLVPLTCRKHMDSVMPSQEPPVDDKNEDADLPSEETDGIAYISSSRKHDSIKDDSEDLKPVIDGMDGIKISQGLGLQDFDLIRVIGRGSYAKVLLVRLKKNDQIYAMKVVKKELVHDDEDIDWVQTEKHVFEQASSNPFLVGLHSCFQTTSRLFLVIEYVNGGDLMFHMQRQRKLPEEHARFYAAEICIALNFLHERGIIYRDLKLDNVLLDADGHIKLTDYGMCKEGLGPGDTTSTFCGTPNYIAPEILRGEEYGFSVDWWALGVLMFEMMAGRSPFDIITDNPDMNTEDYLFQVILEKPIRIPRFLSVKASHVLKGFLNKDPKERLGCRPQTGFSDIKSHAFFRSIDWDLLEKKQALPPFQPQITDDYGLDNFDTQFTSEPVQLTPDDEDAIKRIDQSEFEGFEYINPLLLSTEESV
As to the kind of experiment: Activation of PKCzeta in human Caco-2 cells assessed as increase in phosphorylation at Thr410 residue at 1 ug/ml measured after 48 hrs by Western blot analysis. Type of assay: cell-based. As to conditions: filed as activator, dose 1.0 µg/ml. A digest of the protocol: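 Caco-2 cells (0.25 × 10^6/well) were pretreated or not with 2.5 µM CRT0066854 for 30 min, then treated at 1 µg/mL for 48 h. Lysis buffer was pH 7.4 Tris/NaCl/0.1% Triton/EDTA with protease and phosphatase inhibitors. 30 µg protein was run on 4–15% SDS-PAGE, blotted and probed overnight at 4°C for pThr410-PKCζ and total PKCζ, with HRP/ECL detection.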
For orientation: Immunoblotting shows a protein as a band on a membrane.

The target in assay [3] is T1, Protein kinase C zeta type (Homo sapiens). As to the kind of experiment: Activation of PKCzeta in human Caco-2 cells assessed as increase in colocalization of PKCzeta and actin in dense cell aggregates at 1 ug/ml measured after 48 hrs by immunostaining analysis. The class given is cell-based. As to conditions: filed as activator, dose 1.0 µg/ml. A digest of the protocol: (§2)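 Caco-2 cells were seeded at 40 000/well and treated for 48 h as in the viability assay. They were fixed in 3.7% PFA for 20 min and permeabilised in HBSS/0.5% Triton X100/1% BSA. Anti-PKCζ (1/50) or anti-PKCα (1/200) was applied overnight at 4°C, then Alexa 488 secondary for 45 min. Phalloidin and Hoechst counterstained the cells before confocal imaging; PKCα signal was quantified by immunofluorescence.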

The target in assay [4] is Glycogen synthase kinase-3 beta (Homo sapiens) (UniProt P49841). As to the kind of experiment: Inhibition of GSK3beta in human Caco-2 cells assessed as increase in phosphorylation at serine 9 residue at 1 ug/ml incubated for 48 hrs by Western blot analysis. The class given is cell-based. As to conditions: dose 1.0 µg/ml. The procedure, abridged: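 Caco-2 cells (0.25 × 10^6/well) were treated at 1 µg/mL for 48 h and lysed in pH 7.4 Tris/NaCl/Triton/EDTA buffer with protease and phosphatase inhibitors. 30 µg protein was run per lane on 4–15% gels and blotted for pSer9-GSK3β, total GSK3β, pSer473-Akt, total Akt and β-catenin, with actin as loading control. Detection was by ECL; n=2, t-test versus DMSO.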
Glycogen synthase kinase-3 beta (Homo sapiens), sequence (P49841 whole entry, looked up): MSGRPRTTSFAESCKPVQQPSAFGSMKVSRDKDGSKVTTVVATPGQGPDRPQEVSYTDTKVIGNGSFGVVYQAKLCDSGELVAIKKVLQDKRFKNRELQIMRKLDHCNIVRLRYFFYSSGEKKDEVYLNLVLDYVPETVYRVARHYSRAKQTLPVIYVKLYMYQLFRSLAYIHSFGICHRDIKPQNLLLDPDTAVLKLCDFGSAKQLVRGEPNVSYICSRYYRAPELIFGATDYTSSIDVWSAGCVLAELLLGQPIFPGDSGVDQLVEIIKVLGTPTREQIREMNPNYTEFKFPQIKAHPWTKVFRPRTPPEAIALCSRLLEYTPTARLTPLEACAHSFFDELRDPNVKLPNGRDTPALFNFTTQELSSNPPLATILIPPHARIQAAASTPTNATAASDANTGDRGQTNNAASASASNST

For assay [5], the system named is Caco-2. Description: Cytostatic activity against human Caco-2 cells assessed as reduction in cell growth at 1 ug/ml preincubated for 15 mins with PD0325901 followed by compound addition and measured after 48 hrs by MTS assay. The class given is functional, cell-based. As to conditions: dose 1.0 µg/ml. The procedure, abridged:
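Caco-2 cells were pretreated with 0.5 µM PD0325901 for 15 min, then given compound at 1 µg/mL for 48 h. Viability was measured by MTS at 490 nm; n=3, t-test versus DMSO.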

The next assay deals with SARS-CoV-2. As to the kind of experiment: Antiviral activity against SARS-CoV-2 assessed as reduction in progeny production measured 24 hrs post infection by PFU assay. Type of assay: functional, organism-based. As to conditions: Severe acute respiratory syndrome coronavirus 2, 24 h.
Assay [6] concerns Colorectal epithelial cell. Description: Cytostatic activity against human Colorectal epithelial cells isolated from left colon of patient with sigmoido-vaginal fistula for diverticulitis cultured as organoids at 1 ug/ml incubated for 48 hrs by CellTiter-Glo luminescence assay. Type of assay: functional, cell-based. The conditions noted are these: dose 1.0 µg/ml. A digest of the protocol:
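Primary colonic epithelial cells (3 control and 2 CRC patients) were expanded as organoids or spheroids in Matrigel with EGF/noggin/Wnt3a/R-spondin medium. Single cells were seeded at 2500/well and allowed 48 h to form colonoids, then exposed for 48 h at 0.01, 0.1 or 1 µg/mL, with 5FdU at 1 µg/mL as positive control. Viability was read by CellTiter-Glo luminescence versus DMSO or medium control.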
(In ATP-based viability assays light output follows the ATP content of the culture.)

Assay [7] has as its system Caco-2. As to the kind of experiment: Cytostatic activity against human Caco-2 cells assessed as inhibition of cell growth at 1 ug/ml preincubated for 15 mins with PKCalpha inhibitor, Go6976 followed by compound addition and measured after 48 hrs by MTS assay. The class given is functional, cell-based. As to conditions: dose 1.0 µg/ml. A digest of the protocol: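 Caco-2 cells (40 000/well) were pretreated with 0.2 µM Gö6976 for 15 min, then given compound at 1 µg/mL for 48 h. MTS absorbance was read at 490 nm and activity calculated relative to DMSO controls; triplicates, 1–3 independent experiments, two-way ANOVA.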
Background: Tetrazolium assays rely on reduction of a dye to a coloured formazan, in cell work by metabolically active cells.

Assay [8] deals with Caco-2. Description: Downregulation of PKCalpha expression in human Caco-2 cells at 1 ug/ml incubated for 48 hrs by immunostaining based confocal microscopic analysis. The class given is functional, cell-based. The conditions noted are these: dose 1.0 µg/ml. The procedure, abridged:
as §2

The target of assay [9] is Protein kinase C delta type (Homo sapiens) (UniProt Q05655). As to the kind of experiment: Inhibition of PKCdelta in human Caco-2 cells assessed as reduction in protein phosphorylation at Ser664 residue at 1 ug/ml incubated for 48 hrs by Western blot analysis. The class given is cell-based. As to conditions: dose 1.0 µg/ml.
Protein kinase C delta type (Homo sapiens), sequence (Q05655 whole entry, looked up): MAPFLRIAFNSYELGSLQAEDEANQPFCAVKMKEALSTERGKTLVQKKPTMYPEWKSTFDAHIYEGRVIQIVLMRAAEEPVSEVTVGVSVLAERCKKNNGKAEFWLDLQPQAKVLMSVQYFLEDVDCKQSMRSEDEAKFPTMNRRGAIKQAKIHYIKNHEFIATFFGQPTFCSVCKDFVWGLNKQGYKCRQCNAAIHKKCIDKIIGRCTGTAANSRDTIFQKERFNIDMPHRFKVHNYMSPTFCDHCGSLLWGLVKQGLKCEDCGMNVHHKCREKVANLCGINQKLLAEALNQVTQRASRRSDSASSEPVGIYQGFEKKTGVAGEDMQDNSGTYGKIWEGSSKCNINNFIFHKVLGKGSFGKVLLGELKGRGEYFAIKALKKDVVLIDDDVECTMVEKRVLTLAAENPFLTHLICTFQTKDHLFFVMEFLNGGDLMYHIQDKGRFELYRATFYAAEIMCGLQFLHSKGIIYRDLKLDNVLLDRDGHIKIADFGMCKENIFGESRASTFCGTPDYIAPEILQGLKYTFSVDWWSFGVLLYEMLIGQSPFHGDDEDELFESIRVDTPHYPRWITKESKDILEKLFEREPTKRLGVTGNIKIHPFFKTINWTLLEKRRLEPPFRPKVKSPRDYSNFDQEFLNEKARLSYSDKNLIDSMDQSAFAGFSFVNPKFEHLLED
For assay [10] the target is unchanged. As to the kind of experiment: Inhibition of PKCdelta in human Caco-2 cells assessed as reduction in protein phosphorylation at Ser664 residue at 1 ug/ml preincubated for 15 mins with PKCalpha inhibitor, Go6976 followed by compound addition and measured after 48 hrs by Western blot analysis. As to conditions: dose 1.0 µg/ml. The class given is cell-based. The procedure, abridged: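 Caco-2 cells were given 0.2 µM Gö6976 for 15 min, then compound at 1 µg/mL for 48 h. Lysates (30 µg protein) were blotted for pSer664-PKCδ and total PKCδ with actin loading control, and the pSer664/total PKCδ ratio was quantified. Data are from one experiment.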

Assay [11] concerns Caco-2. As to the kind of experiment: Cytostatic activity against human Caco-2 cells assessed as inhibition of cell growth at 1 ug/ml incubated for 48 hrs by MTS assay relative to control. Type of assay: functional. The procedure, abridged:
as §1

By inhibition is commonly meant the percentage by which the read-out fell short of the control. One may read the IC50 as the point on the concentration scale where inhibition reaches its midpoint. For the compound `C=C(C)[C@]12C[C@@H](C)[C@@]34O[C@](/C=C/C=C/CCCCCCCCC)(O[C@@H]1[C@@H]3[C@@H]1O[C@]1(CO)[C@@H](O)[C@]1(O)C(=O)C(C)=C[C@H]14)O2`, the inhibition at 0.5 µg/mL with Caco-2 [1] came to 20%. Also, the result (in assay [2]; in [3]; in assay [6]; in the assay with Caco-2 [7]; in the assay with Caco-2 [8]) was Active. Further, the inhibition entry in assay [4], in assay [9] and in [10] was “Active” in each case. Besides, the outcome with Caco-2 [5] was inactive. The IC50 in the assay with SARS-CoV-2 stood at 64.2 µM.
With `C=C(C)[C@]12C[C@@H](C)[C@@]34O[C@](/C=C/[C@@H]5O[C@H]5CCCCCCCCC)(O[C@@H]1[C@@H]3[C@@H]1O[C@]1(CO)[C@@H](O)[C@]1(O)C(=O)C(C)=C[C@H]14)O2`, the inhibition at 1 µg/mL in the assay with Caco-2 [11] is 30%. In assay [4], the inhibition entry is “Active”. Moreover, the outcome (in assay [6]; with Caco-2 [7]; with Caco-2 [8]) was Active.
